Test results taken from ChEMBL document CHEMBL3271984, “Antifungal activity of 4-substituted crotonic acid esters” (1976).
Values after ≈ are worked out from the molar mass of the structure shown. Active and inactive are the calls of the source. No cut-off for these calls is given here.

Legend:
[1] = test system: Trichophyton mentagrophytes; assay: Antifungal activity against Trichophyton mentagrophytes ATCC 9129 assessed as growth inhibition at pH 7 incubated for 5 days in absence of 10% beef serum; assay type: functional; details: ATCC 9129, 120 h, read-out: MIC100
Procedure, shortened: (§1)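 Agar dilution in Sabouraud dextrose agar at pH 5.6 or 7.0, with or without 10% beef serum. C. albicans and M. mucedo were incubated 20 h at 37°; A. niger and T. mentagrophytes 5 days at 28°. The value is the minimal µg/ml giving 100% inhibition. Steps were 1 µg/ml up to 10, 2 up to 20, then 10 up to 100 µg/ml maximum.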

[2] = test system: Candida albicans; assay: Antifungal activity against Candida albicans ATCC 10231 assessed as growth inhibition at pH 7 incubated for 20 hrs in presence of 10% beef serum; assay type: functional; details: ATCC 10231, 20 h, read-out: MIC100; procedure, shortened: as §1
[3] = test system: Aspergillus niger; assay: Antifungal activity against Aspergillus niger ATCC 1004 assessed as ratio of cystine to compound at pH 7 incubated for 5 days in absence of 10% beef serum; assay type: functional
Procedure, shortened: (§2)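 Sabouraud agar at pH 7.0 without beef serum. The toxicant was added at one increment above its minimal inhibitory level for each organism. Cystine, cysteine or glutathione was added at molar ratios of 1:1 to 10:1 versus toxicant, in 1-equiv steps. Plates were inoculated and incubated at 37° for 20 h (C. albicans, M. mucedo) or 28° for 5 days (A. niger, T. mentagrophytes), then scored for growth.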

[4] = test system: Mucor mucedo; assay: Antifungal activity against Mucor mucedo ATCC 7941 assessed as growth inhibition at pH 5.6 incubated for 20 hrs in presence of 10% beef serum; assay type: functional; details: ATCC 7941, 20 h, read-out: MIC100; procedure, shortened: as §1
[5] = test system: Candida albicans; assay: Antifungal activity against Candida albicans ATCC 10231 assessed as ratio of glutathione to compound at pH 7 incubated for 20 hrs in absence of 10% beef serum; assay type: functional; procedure, shortened: as §2
[6] = test system: Aspergillus niger; assay: Antifungal activity against Aspergillus niger ATCC 1004 assessed as growth inhibition at pH 5.6 incubated for 5 days in absence of 10% beef serum; assay type: functional; details: ATCC 1004, 120 h, read-out: MIC100; procedure, shortened: as §1
[7] = test system: Candida albicans; assay: Antifungal activity against Candida albicans ATCC 10231 assessed as growth inhibition at pH 7 incubated for 20 hrs in absence of 10% beef serum; assay type: functional; details: ATCC 10231, 20 h, read-out: MIC100; procedure, shortened: as §1
[8] = test system: Trichophyton mentagrophytes; assay: Antifungal activity against Trichophyton mentagrophytes ATCC 9129 assessed as growth inhibition at pH 7 incubated for 5 days in presence of 10% beef serum; assay type: functional; details: ATCC 9129, 120 h, read-out: MIC100; procedure, shortened: as §1
[9] = test system: Mucor mucedo; assay: Antifungal activity against Mucor mucedo ATCC 7941 assessed as ratio of glutathione to compound at pH 7 incubated for 20 hrs in absence of 10% beef serum; assay type: functional; procedure, shortened: as §2
[10] = test system: Aspergillus niger; assay: Antifungal activity against Aspergillus niger ATCC 1004 assessed as growth inhibition at pH 7 incubated for 5 days in absence of 10% beef serum; assay type: functional; details: ATCC 1004, 120 h, read-out: MIC100; procedure, shortened: as §1
[11] = test system: Mucor mucedo; assay: Antifungal activity against Mucor mucedo ATCC 7941 assessed as growth inhibition at pH 7 incubated for 20 hrs in presence of 10% beef serum; assay type: functional; details: ATCC 7941, 20 h, read-out: MIC100; procedure, shortened: as §1
[12] = test system: Trichophyton mentagrophytes; assay: Antifungal activity against Trichophyton mentagrophytes ATCC 9129 assessed as ratio of cysteine to compound at pH 7 incubated for 5 days in absence of 10% beef serum; assay type: functional; procedure, shortened: as §2
[13] = test system: Candida albicans; assay: Antifungal activity against Candida albicans ATCC 10231 assessed as growth inhibition at pH 5.6 incubated for 20 hrs in absence of 10% beef serum; assay type: functional; details: ATCC 10231, 20 h, read-out: MIC100; procedure, shortened: as §1
[14] = test system: Candida albicans; assay: Antifungal activity against Candida albicans ATCC 10231 assessed as ratio of cystine to compound at pH 7 incubated for 20 hrs in absence of 10% beef serum; assay type: functional; procedure, shortened: as §2
[15] = test system: Trichophyton mentagrophytes; assay: Antifungal activity against Trichophyton mentagrophytes ATCC 9129 assessed as growth inhibition at pH 5.6 incubated for 5 days in absence of 10% beef serum; assay type: functional; details: ATCC 9129, 120 h, read-out: MIC100; procedure, shortened: as §1
[16] = test system: Candida albicans; assay: Antifungal activity against Candida albicans ATCC 10231 assessed as ratio of cysteine to compound at pH 7 incubated for 20 hrs in absence of 10% beef serum; assay type: functional; procedure, shortened: as §2
[17] = test system: Aspergillus niger; assay: Antifungal activity against Aspergillus niger ATCC 1004 assessed as growth inhibition at pH 7 incubated for 5 days in presence of 10% beef serum; assay type: functional; details: ATCC 1004, 120 h, read-out: MIC100; procedure, shortened: as §1
[18] = test system: Aspergillus niger; assay: Antifungal activity against Aspergillus niger ATCC 1004 assessed as ratio of cysteine to compound at pH 7 incubated for 5 days in absence of 10% beef serum; assay type: functional; procedure, shortened: as §2
[19] = test system: Trichophyton mentagrophytes; assay: Antifungal activity against Trichophyton mentagrophytes ATCC 9129 assessed as ratio of cystine to compound at pH 7 incubated for 5 days in absence of 10% beef serum; assay type: functional; procedure, shortened: as §2
[20] = test system: Candida albicans; assay: Antifungal activity against Candida albicans ATCC 10231 assessed as growth inhibition at pH 5.6 incubated for 20 hrs in presence of 10% beef serum; assay type: functional; details: ATCC 10231, 20 h, read-out: MIC100; procedure, shortened: as §1
[21] = test system: Mucor mucedo; assay: Antifungal activity against Mucor mucedo ATCC 7941 assessed as growth inhibition at pH 7 incubated for 20 hrs in absence of 10% beef serum; assay type: functional; details: ATCC 7941, 20 h, read-out: MIC100; procedure, shortened: as §1
[22] = test system: Mucor mucedo; assay: Antifungal activity against Mucor mucedo ATCC 7941 assessed as ratio of cystine to compound at pH 7 incubated for 20 hrs in absence of 10% beef serum; assay type: functional; procedure, shortened: as §2
[23] = test system: Mucor mucedo; assay: Antifungal activity against Mucor mucedo ATCC 7941 assessed as growth inhibition at pH 5.6 incubated for 20 hrs in absence of 10% beef serum; assay type: functional; details: ATCC 7941, 20 h, read-out: MIC100; procedure, shortened: as §1
[24] = test system: Mucor mucedo; assay: Antifungal activity against Mucor mucedo ATCC 7941 assessed as ratio of cysteine to compound at pH 7 incubated for 20 hrs in absence of 10% beef serum; assay type: functional; procedure, shortened: as §2
[25] = test system: Aspergillus niger; assay: Antifungal activity against Aspergillus niger ATCC 1004 assessed as ratio of glutathione to compound at pH 7 incubated for 5 days in absence of 10% beef serum; assay type: functional; procedure, shortened: as §2
[26] = test system: Trichophyton mentagrophytes; assay: Antifungal activity against Trichophyton mentagrophytes ATCC 9129 assessed as growth inhibition at pH 5.6 incubated for 5 days in presence of 10% beef serum; assay type: functional; details: ATCC 9129, 120 h, read-out: MIC100; procedure, shortened: as §1
[27] = test system: Aspergillus niger; assay: Antifungal activity against Aspergillus niger ATCC 1004 assessed as growth inhibition at pH 5.6 incubated for 5 days in presence of 10% beef serum; assay type: functional; details: ATCC 1004, 120 h, read-out: MIC100; procedure, shortened: as §1
[28] = test system: Trichophyton mentagrophytes; assay: Antifungal activity against Trichophyton mentagrophytes ATCC 9129 assessed as ratio of glutathione to compound at pH 7 incubated for 5 days in absence of 10% beef serum; assay type: functional; procedure, shortened: as §2
[29] = test system: Mucor mucedo; assay: Antifungal activity against Mucor mucedo ATCC 7941 incubated for 20 hrs; assay type: functional, organism-based
[30] = test system: Aspergillus niger; assay: Antifungal activity against Aspergillus niger ATCC 1004 incubated for 5 days; assay type: functional, organism-based
[31] = test system: Trichophyton mentagrophytes; assay: Antifungal activity against Trichophyton mentagrophytes ATCC 9129 incubated for 5 days; assay type: functional, organism-based
[32] = test system: Candida albicans; assay: Antifungal activity against Candida albicans ATCC 10231 incubated for 20 hrs; assay type: functional, organism-based

SMILES: COC(=O)/C=C/CBr
- MIC [1]: 5 µg/mL (≈ 27.9 µM)
- MIC [2]: 30 µg/mL
- Ratio [3]: >10
- MIC [4]: 8 µg/mL
- Ratio [5]: 3
- MIC [6]: 50 µg/mL (≈ 279 µM)
- MIC [7]: 30 µg/mL (≈ 168 µM)
- MIC [8]: 6 µg/mL
- Ratio [9]: 8
- MIC [10]: 50 µg/mL (≈ 279 µM)
- MIC [11]: 14 µg/mL
- Ratio [12]: 10
- MIC [13]: 30 µg/mL (≈ 168 µM)
- Ratio [14]: >10
- MIC [15]: 3 µg/mL (≈ 16.8 µM)
- Ratio [16]: 2
- MIC [17]: 60 µg/mL
- Ratio [18]: <1
- Ratio [19]: >10
- MIC [20]: 30 µg/mL
- MIC [21]: 10 µg/mL (≈ 55.9 µM)
- Ratio [22]: >10
- MIC [23]: 6 µg/mL (≈ 33.5 µM)
- Ratio [24]: 4
- Ratio [25]: <1
- MIC [26]: 5 µg/mL
- MIC [27]: 50 µg/mL
- Ratio [28]: 9

SMILES: COC(=O)/C=C/CSC
- MIC [1]: 70 µg/mL (≈ 479 µM)
- Ratio [9]: <1
- Ratio [12]: <1
- MIC [15]: 90 µg/mL (≈ 616 µM)
- Ratio [19]: >10
- MIC [21]: 80 µg/mL (≈ 547 µM)
- Ratio [22]: >10
- MIC [23]: 70 µg/mL (≈ 479 µM)
- Ratio [24]: <1
- Ratio [28]: <1

SMILES: C/C=C/C(=O)OCCCCC
- Activity [29]: inactive
- Activity [30]: inactive
- Activity [31]: inactive
- Activity [32]: inactive

SMILES: C/C=C/C(=O)OCCCCCC
- Activity [29]: inactive
- Activity [30]: inactive
- Activity [31]: inactive
- Activity [32]: inactive

SMILES: C/C=C/C(=O)OC
- Activity [29]: inactive
- Activity [30]: inactive
- Activity [31]: inactive
- Activity [32]: inactive

SMILES: C/C=C/C(=O)OCC
- Activity [29]: inactive
- Activity [30]: inactive
- Activity [31]: inactive
- Activity [32]: inactive

SMILES: C=CC(=O)OC
- Activity [29]: inactive
- Activity [30]: inactive
- Activity [31]: inactive
- Activity [32]: inactive

SMILES: C/C=C/C(=O)OCCCC
- Activity [29]: inactive
- Activity [30]: inactive
- Activity [31]: inactive
- Activity [32]: inactive

SMILES: C/C=C/C(=O)OCCC
- Activity [29]: inactive
- Activity [30]: inactive
- Activity [31]: inactive
- Activity [32]: inactive
